Results reported in ChEMBL document CHEMBL1250442, “Inhibiting gene expression at transcription start sites in chromosomal DNA with antigene RNAs” (Nat Chem Biol, 2005).
The source made the active and inactive calls. No cut-off for these calls is given here.

Columns and labels:
[1] = system: T47D; assay: Inhibition of PR-A gene expression in human T47D cells at 25 nM by syber green assay in presence of 10 nM estradiol; type: functional, cell-based
[2] = system: T47D; assay: Inhibition of PR-B gene expression in human T47D cells at 25 nM by syber green assay in presence of 10 nM estradiol; type: functional, cell-based
[3] = system: T47D; assay: Inhibition of PR-A mRNA gene expression in human T47D cells at 100 nM by syber green assay; type: functional
Procedure, shortened: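 T47D cells plated at 80,000/well without antibiotics two days before Oligofectamine transfection with agRNA duplex (25 or 100 nM final); medium changed at 24 h, harvest day 5 unless stated otherwise. TRIzol total RNA; PR mRNA by real-time PCR with SYBR Green: 50 °C 2 min, 95 °C 10 min, 40 cycles 95 °C 15 s/60 °C 1 min.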

[4] = system: T47D; assay: Inhibition of PR-B mRNA gene expression in human T47D cells at 100 nM by syber green assay; type: functional
Procedure, shortened: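 T47D cells in RPMI-1640 with 10% FBS, NEAA, insulin, 37 °C, 5% CO2. Plated two days before transfection without antibiotics. Oligofectamine-mediated duplex RNA transfection at 100 nM final, medium changed at 24 h, harvest five days post-transfection. Total RNA extracted with TRIzol. hPR mRNA quantified by SYBR Green qPCR: 50 °C 2 min, 95 °C 10 min, then 40 cycles of 95 °C 15 s / 60 °C 1 min.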

[5] = system: T47D; assay: Inhibition of androgen receptor expression in human T47D cells after 12 days at 100 nM by syber green assay; type: functional, cell-based
Procedure, shortened: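 AR expression in T47D cells, grown in RPMI-1640 with 10% FBS, NEAA and insulin. Plated antibiotic-free two days before Oligofectamine transfection with 100 nM duplex RNA; medium replaced after 24 h. TRIzol total RNA. SYBR Green real-time PCR: 50 °C 2 min, 95 °C 10 min, 40 cycles of 95 °C 15 s and 60 °C 1 min.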

[6] = system: T47D; assay: Effect of DNA methylation at (-178) CpG site near androgen receptor transcription start site (-13) in human T47D cells by sodium bisulfite sequencing analysis; type: functional, cell-based
Procedure, shortened: (§1)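 T47D cells (RPMI-1640, 10% FBS, NEAA, insulin; 37 °C, 5% CO2) transfected with agRNA duplexes via Oligofectamine, medium changed at 24 h. Genomic DNA bisulphite-treated, regions around AR and hPR-B start sites PCR-amplified (HotStarTaq, 100 ng treated DNA), gel-purified, TOPO TA cloned; 5–15 colonies per plate miniprepped and sequenced.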

[7] = system: T47D; assay: Effect of DNA methylation at (-172) CpG site near androgen receptor transcription start site (-13) in human T47D cells by sodium bisulfite sequencing analysis; type: functional, cell-based; procedure, shortened: as §1
[8] = system: T47D; assay: Effect of DNA methylation at (-167) CpG site near androgen receptor transcription start site (-13) in human T47D cells by sodium bisulfite sequencing analysis; type: functional, cell-based; procedure, shortened: as §1
[9] = system: T47D; assay: Effect of DNA methylation at (-132) CpG site near androgen receptor transcription start site (-13) in human T47D cells by sodium bisulfite sequencing analysis; type: functional, cell-based; procedure, shortened: as §1
[10] = system: T47D; assay: Effect of DNA methylation at (-126) CpG site near androgen receptor transcription start site (-13) in human T47D cells by sodium bisulfite sequencing analysis; type: functional, cell-based; procedure, shortened: as §1
[11] = system: T47D; assay: Effect of DNA methylation at (-124) CpG site near androgen receptor transcription start site (-13) in human T47D cells by sodium bisulfite sequencing analysis; type: functional, cell-based; procedure, shortened: as §1
[12] = system: T47D; assay: Effect of DNA methylation at (-122) CpG site near androgen receptor transcription start site (-13) in human T47D cells by sodium bisulfite sequencing analysis; type: functional, cell-based; procedure, shortened: as §1
[13] = system: T47D; assay: Effect of DNA methylation at (-57) CpG site near androgen receptor transcription start site (-13) in human T47D cells by sodium bisulfite sequencing analysis; type: functional, cell-based; procedure, shortened: as §1
[14] = system: T47D; assay: Effect of DNA methylation at (-52) CpG site near androgen receptor transcription start site (-13) in human T47D cells by sodium bisulfite sequencing analysis; type: functional, cell-based; procedure, shortened: as §1
[15] = system: T47D; assay: Effect of DNA methylation at (-43) CpG site near androgen receptor transcription start site (-13) in human T47D cells by sodium bisulfite sequencing analysis; type: functional, cell-based; procedure, shortened: as §1
[16] = system: T47D; assay: Effect of DNA methylation at (-36) CpG site near androgen receptor transcription start site (-13) in human T47D cells by sodium bisulfite sequencing analysis; type: functional, cell-based; procedure, shortened: as §1
[17] = system: T47D; assay: Effect of DNA methylation at (-31) CpG site near androgen receptor transcription start site (-13) in human T47D cells by sodium bisulfite sequencing analysis; type: functional, cell-based; procedure, shortened: as §1
[18] = system: T47D; assay: Effect of DNA methylation at (+1) CpG site near androgen receptor transcription start site (-13) in human T47D cells by sodium bisulfite sequencing analysis; type: functional, cell-based
Procedure, shortened: (§2)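 T47D cells grown in RPMI-1640 with 10% FBS, 0.5% NEAA, insulin and P/S at 37 °C, 5% CO2. They were plated at 80,000 cells/well 2 days before lipid transfection with 25 nM or 100 nM duplex, with medium changed at 24 h. Cells were harvested 5 days post-transfection. 100 ng bisulfite-treated DNA was PCR-amplified, and products were TA-cloned. 5–15 colonies per plate were sequenced.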

[19] = system: T47D; assay: Effect of DNA methylation at (+11) CpG site near androgen receptor transcription start site (-13) in human T47D cells by sodium bisulfite sequencing analysis; type: functional, cell-based; procedure, shortened: as §2
[20] = system: T47D; assay: Effect of DNA methylation at (+19) CpG site near androgen receptor transcription start site (-13) in human T47D cells by sodium bisulfite sequencing analysis; type: functional, cell-based; procedure, shortened: as §2
[21] = system: T47D; assay: Effect of DNA methylation at (+43) CpG site near androgen receptor transcription start site (-13) in human T47D cells by sodium bisulfite sequencing analysis; type: functional, cell-based; procedure, shortened: as §1
[22] = system: T47D; assay: Inhibition of PR-B gene expression in human T47D cells harboring inactive DNA methyltransferase-1 at 100 nM by syber green assay; type: functional, cell-based
[23] = system: T47D; assay: Inhibition of PR-A gene expression in human T47D cells harboring inactive DNA methyltransferase-1 at 100 nM by syber green assay; type: functional, cell-based

Cc1cn(CC(=O)N(CCNC(=O)CN(CCNC(=O)CN(CCNC(=O)CN(CCNC(=O)CN(CCNC(=O)CN(CCNC(=O)CN(CCNC(=O)CN(CCNC(=O)CN(CCNC(=O)CN(CCNC(=O)CN(CCNC(=O)CN(CCNC(=O)CN(CCNC(=O)CN(CCNC(=O)CN(CCNC(=O)CN(CCNC(=O)CN(CCNC(=O)CN(CCNC(=O)CN(CCNC(=O)CN(CCNC(=O)CN)C(=O)Cn2ccc(N)nc2=O)C(=O)Cn2ccc(=O)[nH]c2=O)C(=O)Cn2ccc(N)nc2=O)C(=O)Cn2ccc(=O)[nH]c2=O)C(=O)Cn2ccc(N)nc2=O)C(=O)Cn2ccc(N)nc2=O)C(=O)Cn2cnc3c(N)ncnc32)C(=O)Cn2ccc(N)nc2=O)C(=O)Cn2ccc(N)nc2=O)C(=O)Cn2ccc(=O)[nH]c2=O)C(=O)Cn2ccc(N)nc2=O)C(=O)Cn2ccc(N)nc2=O)C(=O)Cn2ccc(N)nc2=O)C(=O)Cn2cnc3c(N)ncnc32)C(=O)Cn2cnc3c(=O)[nH]c(N)nc32)C(=O)Cn2ccc(N)nc2=O)C(=O)Cn2cnc3c(=O)[nH]c(N)nc32)C(=O)Cn2ccc(N)nc2=O)C(=O)Cn2ccc(N)nc2=O)CC(=O)NCCN(CC(=O)NCC(=O)O)C(=O)Cn2cc(C)c(=O)[nH]c2=O)c(=O)[nH]c1=O
inhibition [1]: Active
inhibition [2]: Active
inhibition at 0.1 µM [3]: 100%
inhibition at 0.1 µM [4]: 100%
inhibition [5]: Active
Activity [6]: inactive
Activity [7]: inactive
Activity [8]: inactive
Activity [9]: inactive
Activity [10]: inactive
Activity [11]: inactive
Activity [12]: inactive
Activity [13]: inactive
Activity [14]: inactive
Activity [15]: inactive
Activity [16]: inactive
Activity [17]: inactive
Activity [18]: inactive
Activity [19]: inactive
Activity [20]: inactive
Activity [21]: inactive

Cc1cn([C@H]2C[C@H](OP(=O)(O)OC[C@H]3O[C@@H](n4cc(C)c(=O)[nH]c4=O)C[C@@H]3O)[C@@H](COP(=O)(O)O[C@H]3[C@@H](O)[C@H](n4ccc(N)nc4=O)O[C@@H]3COP(=O)(O)O[C@H]3[C@@H](O)[C@H](n4cnc5c(=O)[nH]c(N)nc54)O[C@@H]3COP(=O)(O)O[C@H]3[C@@H](O)[C@H](n4cnc5c(N)ncnc54)O[C@@H]3COP(=O)(O)O[C@H]3[C@@H](O)[C@H](n4ccc(N)nc4=O)O[C@@H]3COP(=O)(O)O[C@H]3[C@@H](O)[C@H](n4cnc5c(N)ncnc54)O[C@@H]3COP(=O)(O)O[C@H]3[C@@H](O)[C@H](n4ccc(N)nc4=O)O[C@@H]3COP(=O)(O)O[C@H]3[C@@H](O)[C@H](n4ccc(N)nc4=O)O[C@@H]3COP(=O)(O)O[C@H]3C[C@H](n4ccc(=O)[nH]c4=O)O[C@@H]3COP(=O)(O)O[C@H]3[C@@H](O)[C@H](n4cnc5c(=O)[nH]c(N)nc54)O[C@@H]3COP(=O)(O)O[C@H]3[C@@H](O)[C@H](n4cnc5c(N)ncnc54)O[C@@H]3COP(=O)(O)O[C@H]3[C@@H](O)[C@H](n4cnc5c(=O)[nH]c(N)nc54)O[C@@H]3COP(=O)(O)O[C@H]3[C@@H](O)[C@H](n4ccc(N)nc4=O)O[C@@H]3COP(=O)(O)O[C@H]3[C@@H](O)[C@H](n4cnc5c(=O)[nH]c(N)nc54)O[C@@H]3COP(=O)(O)O[C@H]3[C@@H](O)[C@H](n4ccc(N)nc4=O)O[C@@H]3COP(=O)(O)O[C@H]3[C@@H](O)[C@H](n4ccc(=O)[nH]c4=O)O[C@@H]3COP(=O)(O)O[C@H]3[C@@H](O)[C@H](n4ccc(N)nc4=O)O[C@@H]3CO[PH](=O)O[C@H]3[C@@H](O)[C@H](n4ccc(=O)[nH]c4=O)O[C@@H]3COP(=O)(O)O[C@H]3[C@@H](O)[C@H](n4ccc(N)nc4=O)O[C@@H]3COP(=O)(O)O[C@H]3[C@@H](O)[C@H](n4ccc(=O)[nH]c4=O)O[C@@H]3CO)O2)c(=O)[nH]c1=O (some centres not stated)
inhibition [22]: Active
inhibition [1]: Active
inhibition [2]: Active
inhibition at 0.1 µM [3]: < 20%
inhibition at 0.1 µM [4]: < 20%
inhibition [23]: Active
